Experiment [1] deals with T1, GK-W99 (W167F/W257F) (Homo sapiens, UniProt P35557, W167F/W257F).
T1 sequence (P35557 1-465 W167F/W257F): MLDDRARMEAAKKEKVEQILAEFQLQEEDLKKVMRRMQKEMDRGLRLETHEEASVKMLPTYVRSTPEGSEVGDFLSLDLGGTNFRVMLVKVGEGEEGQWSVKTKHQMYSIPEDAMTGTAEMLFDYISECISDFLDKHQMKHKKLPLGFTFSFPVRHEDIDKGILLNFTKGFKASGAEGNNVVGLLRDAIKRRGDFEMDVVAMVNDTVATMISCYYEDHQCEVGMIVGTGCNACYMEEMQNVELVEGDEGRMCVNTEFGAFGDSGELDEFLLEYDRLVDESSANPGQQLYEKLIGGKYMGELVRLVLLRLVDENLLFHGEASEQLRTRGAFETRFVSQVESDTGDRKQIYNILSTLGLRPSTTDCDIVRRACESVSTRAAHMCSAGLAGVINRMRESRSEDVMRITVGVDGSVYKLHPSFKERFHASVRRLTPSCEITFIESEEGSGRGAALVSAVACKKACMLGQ
Briefly: NADP+-coupled spectrophotometric kinetic assay. The format is biochemical. The note with it: read-out: ATP KM; W-99; no GKA; 30% glycerol. Summed up: (§1)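 Recombinant human β-cell glucokinase single-Trp variant, expressed in E. coli as a GST fusion and sequence-verified. Catalytic parameters came from an NADP+-coupled spectrophotometric assay run with or without 30% glycerol. Hill coefficient and glucose S0.5 were obtained by fitting v/Vmax = [glucose]^H/(K′+[glucose]^H), with […].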

For experiment [2], the target named is T2, GK-W167 (W99R/W257F) (Homo sapiens, UniProt P35557, W257F/W99R).
T2 sequence (P35557 1-465 W99R/W257F): T1 sequence (P35557 1-465 W167F/W257F) with W99R, F167W
Kind of experiment: NADP+-coupled spectrophotometric kinetic assay. The following applies: read-out: ATP KM; W-167; no GKA; 30% glycerol. The format is biochemical. A digest of the protocol: as §1

Experiment [3] has as its target T3, GK- W257 (W99R/W167F) (Homo sapiens, UniProt P35557, W167F/W99R).
T3 sequence (P35557 1-465 W99R/W167F): T1 sequence (P35557 1-465 W167F/W257F) with W99R, F257W
Briefly: NADP+-coupled spectrophotometric kinetic assay. The format is biochemical. The following applies: read-out: ATP KM; W-257; no GKA; 30% glycerol.

Experiment [4] addresses T2, GK-W167 (W99R/W257F). The following applies: read-out: ATP KM; W-167; no GKA; no glycerol; ref [19]; cited from earlier work.
Experiment [5] has as its target T4, GK-WT (Homo sapiens, UniProt P35557).
T4 sequence (P35557 1-465): T1 sequence (P35557 1-465 W167F/W257F) with F167W, F257W
The following applies: read-out: ATP KM, no GKA, no glycerol, ref [19]; cited from earlier work.

For experiment [6], the target named is T1, GK-W99 (W167F/W257F). The note with it: read-out: ATP KM; W-99; no GKA; no glycerol; ref [19]; cited from earlier work.
The target of experiment [7] is T3, GK- W257 (W99R/W167F). The note with it: read-out: ATP KM; W-257; no GKA; no glycerol; ref [19]; cited from earlier work.
Experiment [8] addresses T4, GK-WT. Kind of experiment: NADP+-coupled spectrophotometric kinetic assay. The format is biochemical.
Experiment [9] concerns the target T4, GK-WT. Kind of experiment: Urea unfolding/refolding of GK by tryptophan fluorescence. Summed up:
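GK-WT unfolding was followed by urea titration in 20 mM PO4, 50 mM KCl, 1 mM EDTA, 1 mM DTT, pH 7.3, 20 °C, ± 20% glycerol, ± 300 mM glucose. I320/I360 was read at 295 nm excitation, and ΔGu(H2O) came from a two-state fit. Reversibility was tested after 30 min in 4 or 8 M urea, then dialysis, by restoration of the spectrum and glucose response.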

Experiment [10] deals with T4, GK-WT. Kind of experiment: Temperature dependent tryptophan fluorescence. The following applies: glycerol present, absence of glucose. Summed up:
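Tryptophan emission spectra of about 3 µM GK in 5 mM K-phosphate, pH 7.3, 100 mM KCl were recorded from 10 to 65 °C in a thermostatted, thermocouple-monitored cell. […] Line 7 also used ± 20% glycerol. Denaturation was followed as the I320/I360 ratio and its temperature derivative.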

Experiment [11] addresses T4, GK-WT. Kind of experiment: DSC thermal denaturation. Summed up: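 Wild-type recombinant human GK was run by DSC at 0.3 mg/ml (6 µM) in 5 mM phosphate, 100 mM KCl, pH 7.3, in buffer or 20% glycerol, with glucose up to 300 mM. The scan was 0.25 degree/min against a protein-free reference. Tm was plotted against glucose and fit to a hyperbola for EC50. Unfolding rate constant used k=vCp/(Qt−Q) to derive activation energy.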
For orientation: In DSC, transitions show as peaks or steps in heat flow.

Where a chain is given by its changes, count along the chain named. Like-named read-outs stand apart in the source and are kept apart here.

Take `Nc1ncnc2c1ncn2[C@@H]1O[C@H](COP(=O)(O)OP(=O)(O)OP(=O)(O)O)[C@@H](O)[C@H]1O` [ATP]: the Km – broadly, the substrate concentration at which the rate is half of its maximum – on GK-W99 (W167F/W257F) [1] is 710 µM; at GK-W167 (W99R/W257F) [2], 300 µM; at GK- W257 (W99R/W167F) [3] it was 710 µM; on GK-W167 (W99R/W257F) [4] it was 780 µM; on GK-WT [5] it was 460 µM; at GK-W99 (W167F/W257F) [6] it was 1630 µM. The Michaelis constant (Km) at GK- W257 (W99R/W167F) [7] is 3350 µM; on GK-WT [8] (read-out: ATP KM, GK-WT, no GKA, 30% glycerol), 230 µM.

With `OCC(O)CO` [glycerol], on GK-WT [9] (GK-WT in 20% glycerol, 20°C, pH 7.3), the “ΔGu(H2O) of urea denaturation” value stood at 1.84 kcal/mol. In addition, on GK-WT [10], the TmF worked out at 48 °C. The ΔH thermal denaturation on GK-WT [11] (GK-WT in 20% glycerol, no D-glucose) worked out at 126 kcal/mol. Further, on GK-WT [11] (GK-WT in 20% glycerol, no D-glucose, DSC), the Tm (as a rule, the temperature at which the thermal transition is half complete) amounted to 51.3 °C. Further, on GK-WT [11] (GK-WT, 20% glycerol, 0 mM D-glucose), the Ea thermal denaturation worked out at 131.5 kcal/mol. For the same compound, the “Q10 of the GK reaction” value at GK-WT [8] (presence of glycerol) is on record as 1.47.

For `NC(N)=O` [urea], the “reversibility of GK unfolding” value on GK-WT [9] (4 or 8 M urea, TF studies, urea removed by dialysis) is “fully reversible”.

The values are drawn from article PMC4180501 (Biochimica et biophysica acta, 2012).
